Source: PubChem BioAssay
An excerpt weighted towards active compounds, which were near 3.5% of everything screened.
MEKK2 mut-MEK5 – signal of MEK5 binding to mutant human MEKK2 PB1 domain. bead flow cytometry, Alexa488-MEK5 binding to MEKK2 mutant. percent response, % at 10 µM. hit rate 0.35% among 290,000; in the data active means percent response above about 24%, passing the limit was not always enough
MEKK2 WT-MEK5 – raises or lowers MEK5 binding to wildtype human MEKK2 PB1 domain; bead flow cytometry, Alexa488-MEK5 binding to MEKK2 WT; actives lie on both sides; binding response (% of control), % at 10 µM; hit rate 1.1% among 290,000; AID 1531; in the data active means binding response below about 67% or above about 130%
ABCB1 block – human ABCB1 inhibition, ABCG2 as counter-screen; P08183; inhibition, % at 6.6 µM; CCRF-Adr cells, JC-1 efflux, flow cytometry; hit rate 0.067% among 190,000; in the data active means inhibition above about 40%;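 further: 0% = vehicle and 100% = reference inhibitor; higher value means more JC-1 retained so stronger ABCB1 efflux block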
WT yeast gro inh – growth inhibition of WT yeast, mitochondrial fusion screen; mitochondrial fusion phenotypic screen, WT strain; inhibition, % at 10 µM; hit rate 2.1% among 190,000; AID 1362; in the data active means inhibition above about 58%; tested in S. cerevisiae
ABCG2 block – inhibitors of human ABCG2 transporter, ABCB1 counter-screen; Q9UNQ0; IgMXP3 cells, JC-1 efflux, flow cytometry; inhibition, % at 6.6 µM; hit rate 0.1% among 190,000; AID 1325;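 active means inhibition above 80%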;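 further: 0% = DMSO and 100% = nicardipine control wells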
Target sequence (Q9UNQ0 whole entry, looked up): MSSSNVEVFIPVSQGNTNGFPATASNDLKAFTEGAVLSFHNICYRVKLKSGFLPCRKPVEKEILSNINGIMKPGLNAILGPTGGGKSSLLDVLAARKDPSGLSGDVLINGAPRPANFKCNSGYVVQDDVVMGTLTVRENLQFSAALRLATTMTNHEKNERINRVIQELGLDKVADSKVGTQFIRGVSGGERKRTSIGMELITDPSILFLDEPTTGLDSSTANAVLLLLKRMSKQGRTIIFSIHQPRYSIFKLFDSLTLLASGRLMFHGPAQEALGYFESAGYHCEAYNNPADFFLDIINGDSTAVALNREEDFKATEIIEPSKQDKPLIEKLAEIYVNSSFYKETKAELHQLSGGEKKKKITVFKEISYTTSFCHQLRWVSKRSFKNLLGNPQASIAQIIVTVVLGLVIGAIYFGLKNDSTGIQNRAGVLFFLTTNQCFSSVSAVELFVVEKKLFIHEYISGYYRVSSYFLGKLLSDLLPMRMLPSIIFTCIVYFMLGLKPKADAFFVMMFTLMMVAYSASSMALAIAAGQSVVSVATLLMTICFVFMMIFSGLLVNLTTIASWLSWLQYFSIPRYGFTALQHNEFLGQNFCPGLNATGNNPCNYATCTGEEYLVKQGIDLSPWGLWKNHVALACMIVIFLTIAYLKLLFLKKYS
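Read-out basis: Efflux inhibition in percent versus controls | Test system: ABCG2 IgMXP3 and barcoded ABCB1 CCRF-Adr cell mix | Quantity: 3 million cells/mL in well | Schedule: 10 min at 25 °C | Control set: Nicardipine as high control, DMSO as low control | Reagent: JC-1 as fluorescent efflux pump substrate | Signal: Flow cytometry of retained JC-1 fluorescence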
MEKK3 PB1 HTS – modulators (inhibitors or enhancers) of MEK5 binding to human MEKK3 PB1 domain | Q99759 | bead-based flow cytometry, Alexa488-MEK5 binding to MEKK3; actives lie on both sides; 0 = blocked by unlabeled MEK5, 100 = vehicle | binding response (% of control), % at 10 µM | hit rate 1.4% among 290,000;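 active means binding response more than 3 SD above or below the average of its plate-row segment, actives on both sides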;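 further: Alexa488 bead fluorescence after subtracting the streptavidin-only scavenger bead signal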
* = called active by the depositor; . = not tested or not shown; [ ] = dose if it differs, or a comment.

SMILES	MEKK2 mut-MEK5	MEKK2 WT-MEK5	ABCB1 block	WT yeast gro inh	ABCG2 block	MEKK3 PB1 HTS
CCOC(=O)c1c(NC(NC(C)=O)C(Cl)(Cl)Cl)sc2c1CCCC2 (configuration not stated)	9.0	111.0	-0.1	67.5*	-0.7	101.0
CN(C1CCCCC1)S(=O)(=O)c1ccc2c(c1)c(=O)c(C(=O)NCCCN1CCCC1)cn2C	1.0	109.0	0.3	-12.3	2.4	90.0
Fc1ccc(Nc2nc(N/N=C/c3ccco3)nc(N3CCCCC3)n2)cc1	-12.0	99.0	0.2	82.5*	11.8	107.0
CCOC(=O)C1CCN(C(=O)CCCCn2c(=O)[nH]c3ccccc3c2=O)CC1	-5.0	93.0	0.2	-13.8	1.5	97.0
O=C(NC12CC3CC(CC(C3)C1)C2)c1ccc(-c2cccc(Cl)c2)o1	-1.0	97.0	0.4	65.5*	14.2	101.0
O=C(NCc1ccco1)C(c1ccccc1)N(Cc1cccnc1)C(=O)Cn1nnc2ccccc21 (configuration not stated)	1.0	97.0	0.4	-1.1	1.3	97.0
COc1ccc(S(=O)(=O)N2CCCCC2)cc1NC(=O)CSc1ncnc2ccccc12	4.0	87.0	14.9	11.5	30.0	97.0
CCOc1ccc(C(=O)NCC(=O)Nc2ccc(N3CCOCC3)cc2)cc1OCC	-7.0	93.0	-0.3	-1.4	0.5	97.0
COc1ccc(C(=O)/C=C/Nc2ccc(S(=O)(=O)Nc3cc(OC)nc(OC)n3)cc2)c(OC)c1	0.0	103.0	.	.	.	98.0
FC(F)(F)c1cc(Sc2ccccc2)nc(-c2ccccn2)n1	0.0	105.0	0.3	64.8*	1.4	106.0
COc1cccc(-c2nc(N3CCC(C)CC3)c3ccccc3n2)c1O	3.0	104.0	3.9	43.1	43.5	104.0
CCN(CC)CCN(C(=O)c1ccc(S(=O)(=O)N(C)C2CCCCC2)cc1)c1nc2ccc(OC)cc2s1	5.0	129.0	.	.	.	103.0
CN(Cc1ccc(F)cc1)C(=O)COc1ccccc1-c1ccccc1	15.0	118.0	0.9	64.1*	12.0	109.0
Cc1nc2sc(C#N)c(N)c2c2c1CCCC2	1.0	100.0	0.7	0.0	15.8	94.0
CC/C(=N\NC(=S)Nc1cc(C)ccc1C)c1ccc(OC(F)F)cc1	0.0	102.0	-0.2	66.5*	8.9	104.0
Cc1cc(OCC(=O)Nc2ccncc2)c(C)cc1Br	10.0	109.0	0.3	59.8*	2.0	106.0
Cc1ccc2nc(CSc3nc(C)ccc3C#N)[nH]c2c1	10.0	107.0	-0.3	43.8	-0.7	109.0
CCOc1ccccc1NC(=O)C(NCC1CCCCC1)c1ccccc1 (configuration not stated)	-8.0	92.0	1.3	73.9*	2.9	99.0
COc1cccc(OC)c1OCCCCN1CCCCC1	9.0	118.0	.	.	.	110.0
CCOC(=O)/C(=C\c1cccnc1)C(=O)c1cc(C(C)=O)c(Nc2ccccc2)s1	-1.0	101.0	2.6	83.6*	3.5	100.0
CCN(CC)CCCn1c(C)cc2c(c1=O)C(c1cccc(Cl)c1)C(C#N)=C(N)O2 (configuration not stated)	-2.0	102.0	0.4	73.5*	2.3	105.0
Oc1ccc(C2=NNC(=NCc3ccc4c(c3)OCO4)SC2)c(O)c1	0.0	102.0	-0.3	-1.0	-0.3	126.0
CCCCC1=CC2=C(c3ccco3)C(=O)C(C)(OC(=O)c3ccc(OC)cc3)C(=O)C2=CN1Cc1ccccc1 (configuration not stated)	1.0	101.0	.	.	.	105.0
CC(=O)c1ccc(/C=C/c2nc3ccccc3n2C)o1	-22.0	67.0	.	.	.	58.0
O=C(NCc1ccccc1Cl)c1cnccn1	1.0	96.0	0.3	74.9*	0.8	97.0
SMILES	MEKK2 mut-MEK5	MEKK2 WT-MEK5	ABCB1 block	WT yeast gro inh	ABCG2 block	MEKK3 PB1 HTS
C=CCNC(=O)CN1N=C(c2ccc(C)cc2)CCC1=O	3.0	102.0	.	.	.	99.0
CCOc1ccc(-c2nc(N)ncc2Oc2ccccc2Br)c(O)c1	0.0	96.0	-0.2	92.0*	13.9	100.0
COc1ccc(Oc2nc(C)nc3c2oc2ccccc23)cc1	3.0	109.0	0.1	43.0	0.6	116.0
COc1ccc(NC(=O)c2cc(S(=O)(=O)N3CCc4ccccc43)cn2C)cc1OC	-5.0	100.0	.	.	.	103.0
COc1ccc(C(=O)Nc2nc3ccccc3s2)cc1OC	-9.0	107.0	-2.6	68.0*	7.8	106.0
COC(=O)c1c(NC(NC(=O)C(C)C)C(Cl)(Cl)Cl)sc2c1CCC2 (configuration not stated)	-1.0	116.0	0.8	59.7*	1.9	112.0
Cc1ccc(S(=O)(=O)CCC(=O)N2CCN(c3ccc([N+](=O)[O-])cc3)CC2)cc1	-5.0	100.0	.	.	.	99.0
Cc1cccc(NC(=O)c2ccc(COc3ccc(Cl)cc3Cl)o2)n1	2.0	105.0	-0.2	59.7*	19.9	101.0
Cc1ccc(-c2cc(C(=O)N3N=C(C(F)F)CC3(O)C(F)F)c3ccccc3n2)cc1C (configuration not stated)	7.0	116.0	1.2	92.1*	7.0	104.0
COc1ccc(CNCCc2ccccc2)cc1OCC(N)=O	7.0	106.0	0.5	51.9	3.2	98.0
CN(C)S(=O)(=O)c1ccc(C(=O)OCCn2cnc3c2c(=O)n(C)c(=O)n3C)cc1	-9.0	94.0	1.3	-4.2	14.9	101.0
CN(CCC1CCOCC1)C(=O)CC1C(=O)NCCN1Cc1c(F)cccc1Cl (configuration not stated)	2.0	96.0	.	.	.	96.0
Cc1ccccc1CS(=O)(=O)c1nnc([C@H](CC(C)C)NC(=O)OC(C)(C)C)o1	6.0	101.0	0.6	75.1*	2.7	106.0
Oc1ccccc1CNCCCN1CCOCC1	3.0	109.0	.	.	.	108.0
Cc1cccc(CN2CCC(C(=O)Nc3cccc(-c4cccc(F)c4)c3)CC2)n1	-1.0	109.0	.	.	.	100.0
C/C1=C\CCC2C(/C=C(\C)CC1)OC(=O)C2CN1CCCCC1 (configuration not stated)	7.0	107.0	.	.	.	106.0
Cc1cccc(N2CCN(C(=O)c3ccc(Cl)c(S(=O)(=O)NCc4ccco4)c3)CC2)c1C	.	.	0.7	74.2*	2.9	.
COc1ccc(/C=C2\Sc3ccc(C(=O)NCCCN4CCCC4)cc3N(C)C2=O)cc1OC	35.0*	202.0*	.	.	.	107.0
CCS(=O)(=O)Nc1cccc(C2=NN(S(=O)(=O)CC)C(c3cccs3)C2)c1 (configuration not stated)	32.0*	.	.	.	.	17.0*[inhibitor]
CCC1CCCCN1C(=O)c1cc(-c2ccc(Cl)c(Cl)c2)on1 (configuration not stated)	2.0	99.0	0.3	74.0*	4.0	95.0
COC(=O)C1CC(c2ccc(Cl)cc2)=NO1 (configuration not stated)	-2.0	102.0	0.3	0.1	1.6	105.0
CCOC(=O)c1c(C)[nH]c(C)c1C(=O)COC(=O)/C=C/c1ccc(Cl)cc1	-3.0	94.0	4.1	73.6*	37.9	95.0
Cc1cc(Cl)ccc1OCC(=O)N1CCCN(C(=O)COc2ccc(Cl)cc2C)CC1	-3.0	94.0	16.8	73.0*	24.2	96.0
COc1ccc(-c2cc(C3CCN(c4cc(Cl)nc(N)n4)CC3)[nH]n2)cc1	-6.0	88.0	0.6	62.4*	5.8	91.0
